The results in this text go back to PubChem BioAssay AID692 (The Scripps Research Institute Molecular Screening Center, 2007).

The source made the active and inactive calls.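 Rule for the calls: active = EC50 at or below a set limit; inactive = the rest.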 Where only a bound is given, the exact number is not on record here.

A word on the EC50: it is the concentration that produces a half-maximal response.

Chain of Steroidogenic factor 1 (Homo sapiens) (Q13285 whole entry, looked up, the tested form may be a part): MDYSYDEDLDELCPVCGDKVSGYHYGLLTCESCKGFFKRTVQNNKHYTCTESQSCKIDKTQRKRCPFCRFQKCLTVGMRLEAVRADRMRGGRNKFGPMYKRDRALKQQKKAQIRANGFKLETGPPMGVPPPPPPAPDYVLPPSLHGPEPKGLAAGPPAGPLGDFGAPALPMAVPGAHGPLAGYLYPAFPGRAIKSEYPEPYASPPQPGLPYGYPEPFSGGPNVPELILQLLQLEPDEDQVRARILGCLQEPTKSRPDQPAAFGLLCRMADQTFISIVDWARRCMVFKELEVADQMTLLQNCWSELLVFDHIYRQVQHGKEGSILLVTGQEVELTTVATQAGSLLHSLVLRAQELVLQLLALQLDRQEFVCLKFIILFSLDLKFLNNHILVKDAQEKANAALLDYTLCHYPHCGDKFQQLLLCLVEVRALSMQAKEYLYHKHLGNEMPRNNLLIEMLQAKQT

The assay has as its target Steroidogenic factor 1 (Homo sapiens) (UniProt Q13285). Briefly: activation of SF-1 LBD reporter – cell-based, CHO-K1, Gal4-SF-1 LBD, luciferase luminescence, dose response (AID 692). The conditions noted are these: CHO-K1 Gal4-SF1 LBD luciferase reporter. The gist of the method:
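Assay system: CHO-K1 Gal4–SF-1 LBD luciferase reporter cells; compound dosing: 10 points, 1:3 steps, up to 100 µM; incubation: 20 h compound exposure, 37 °C; measured by: luminescence; read-out basis: % activation vs DMSO/mock-transfected cells, EC50 from four-parameter sigmoidal fit; benchmarks: DMSO-treated transfected cells and mock-transfected background; replicates: triplicate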
Background: Reporter assays use an easily measured gene product as a stand-in for the process of interest.
Take `Cc1ccc(C2/C(=C(\O)c3cnn(-c4ccccc4)c3C)C(=O)C(=O)N2CCN(C)C)o1` (stereo not drawn): the EC50 is 3.59 µM. Then `CC1(C)CC(=O)C(C=Nc2ccc3[nH]ncc3c2)=C(O)C1`, with > 11 µM (inactive).

As for `COc1ccc(C(=O)/C=C/Nc2cccc(C)n2)cc1OC`, the EC50 was 0.401 µM.

On to `COC(=O)c1ccc(/C(O)=C(\C#N)c2nc3ccccc3s2)cc1`, for which the EC50 is 2.71 µM. For the compound `C/C(N)=C(/C#N)C(=O)CSc1ccc2c(c1)OCCO2`, the EC50 was 2.89 µM.

As for `COc1cc(C2C3C(=O)N(c4ccccc4)C(=O)C3ON2c2ccccc2)ccc1O` (stereo not drawn), the EC50 entry is “inactive”. On to `O=C1CCCC(O)=C1C=Nc1ccc(O)cc1`, for which the EC50 was 3.76 µM. As for `CC1(C)CC(=O)C(C=Nc2ccccc2)=C(O)C1`, the EC50 is 6.83 µM.
